Measurements from ChEMBL document CHEMBL5042537, “Synthesis and Characterization of 5-(2-Fluoro-4-[11C]methoxyphenyl)-2,2-dimethyl-3,4-dihydro-2H-pyrano[2,3-b]pyridine-7-carboxamide as a PET Imaging Ligand for Metabotropic Glutamate Receptor 2” (J Med Chem, 2022).
Values belong to the molecule of their own block, whether it stands above or below them. The source made the active and inactive calls. No cut-off for these calls is given here.

Experiments:
[1] = target: T1, Metabotropic glutamate receptor 2 (Homo sapiens, UniProt Q14416); test: Binding affinity to human recombinant mGlur2 assessed as inhibition constant by cAMP Glosensor assay
Target sequence in this assay (Q14416 whole entry): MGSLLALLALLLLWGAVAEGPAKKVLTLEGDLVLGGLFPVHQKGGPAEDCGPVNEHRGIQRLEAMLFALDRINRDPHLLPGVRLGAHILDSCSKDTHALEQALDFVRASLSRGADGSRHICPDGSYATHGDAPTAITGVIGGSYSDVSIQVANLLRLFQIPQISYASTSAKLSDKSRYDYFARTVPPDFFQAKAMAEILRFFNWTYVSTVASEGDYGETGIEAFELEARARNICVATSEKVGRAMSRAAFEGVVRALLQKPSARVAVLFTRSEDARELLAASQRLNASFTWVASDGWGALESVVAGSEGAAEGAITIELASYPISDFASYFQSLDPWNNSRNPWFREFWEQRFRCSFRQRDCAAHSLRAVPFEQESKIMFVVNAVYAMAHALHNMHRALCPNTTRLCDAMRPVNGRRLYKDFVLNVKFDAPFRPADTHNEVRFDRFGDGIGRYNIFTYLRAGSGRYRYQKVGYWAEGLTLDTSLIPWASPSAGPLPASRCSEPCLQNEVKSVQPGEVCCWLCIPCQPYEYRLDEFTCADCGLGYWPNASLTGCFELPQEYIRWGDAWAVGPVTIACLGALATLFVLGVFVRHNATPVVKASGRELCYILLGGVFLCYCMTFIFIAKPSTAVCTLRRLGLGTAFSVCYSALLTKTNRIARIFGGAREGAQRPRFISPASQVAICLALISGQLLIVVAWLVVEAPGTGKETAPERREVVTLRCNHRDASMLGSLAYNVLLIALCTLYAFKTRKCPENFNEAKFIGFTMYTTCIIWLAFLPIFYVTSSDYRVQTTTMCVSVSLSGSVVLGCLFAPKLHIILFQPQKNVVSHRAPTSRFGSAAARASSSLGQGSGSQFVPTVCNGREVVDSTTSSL

[2] = Lipophilicity, LogD at pH 7.4 of the compound by shake flask method; assay type: physicochemical; settings: buffer
In short: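 Shake-flask method: 0.1 mg compound in n-octanol/PBS pH 7.4 (1.0 mL each), vortexed 1 min and shaken at 37 °C overnight. Each phase was quantified by HPLC peak area at 254 nm, and LogD = log(octanol/PBS). Run at least three times.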

[3] = target: T1, Metabotropic glutamate receptor 2; test: Negative allosteric modulation activity at human recombinant mGlur2 at 30 nM by cAMP Glosensor assay; assay type: functional; settings: filed as negative allosteric modulator
In short: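 Flp-In T-REx-293 cells with tetracycline-inducible mGluR2 (induced with 1 μg/mL tetracycline) were transfected with pGloSensor-21F and plated at 15,000 cells/well in BME with 1% dialyzed FBS. Split-luciferase cAMP read-out was taken with 0.1 μM isoproterenol and increasing L-glutamate. Glutamate curves were fitted to an allosteric operational model; three independent assays in triplicate.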
Target sequence in this assay (Q14416 19-872 limits assumed): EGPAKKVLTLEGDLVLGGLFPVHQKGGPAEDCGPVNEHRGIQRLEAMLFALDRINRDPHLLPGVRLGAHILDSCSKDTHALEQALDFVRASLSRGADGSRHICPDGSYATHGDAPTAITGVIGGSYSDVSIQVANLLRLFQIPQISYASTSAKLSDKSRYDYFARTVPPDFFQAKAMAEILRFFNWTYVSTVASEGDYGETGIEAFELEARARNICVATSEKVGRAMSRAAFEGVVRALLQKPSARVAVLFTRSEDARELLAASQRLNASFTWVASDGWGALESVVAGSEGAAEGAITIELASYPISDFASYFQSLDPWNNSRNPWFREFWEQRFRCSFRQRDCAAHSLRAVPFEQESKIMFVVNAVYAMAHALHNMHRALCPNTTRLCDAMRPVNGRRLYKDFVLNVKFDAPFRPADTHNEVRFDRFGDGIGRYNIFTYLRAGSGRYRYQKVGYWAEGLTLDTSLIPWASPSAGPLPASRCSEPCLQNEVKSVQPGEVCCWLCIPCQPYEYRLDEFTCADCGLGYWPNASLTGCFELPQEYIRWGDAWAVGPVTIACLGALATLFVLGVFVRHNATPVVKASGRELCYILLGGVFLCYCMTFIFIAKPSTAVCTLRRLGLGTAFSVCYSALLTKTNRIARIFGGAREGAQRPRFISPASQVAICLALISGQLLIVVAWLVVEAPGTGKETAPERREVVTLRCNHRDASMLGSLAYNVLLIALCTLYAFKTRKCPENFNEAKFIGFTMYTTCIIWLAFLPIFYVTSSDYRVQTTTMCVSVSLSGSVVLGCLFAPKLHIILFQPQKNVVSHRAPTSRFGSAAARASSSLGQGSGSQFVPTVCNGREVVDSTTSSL

[4] = Stability of the compound in rat liver microsome measured at 60 min; assay type: ADME; settings: liver microsomes, read-out: Stability
In short: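 Compound (1.5 μL of 1 mM DMSO stock) in PBS was preincubated at 37 °C, then Sprague–Dawley rat liver microsomes and NADPH (10 mM stock) were added. After 60 min at 37 °C, reactions were quenched with cold acetonitrile and analysed by HPLC against an internal standard. Stability = 60 min/0 min peak area × 100%; at least three repeats.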

[5] = Stability of the compound in rat plasma measured at 60 min; assay type: ADME, cell-free; settings: read-out: Stability
In short: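 Compound (2.5 μL of 1 mM DMSO stock) was incubated in 100 μL rat serum at 37 °C for 60 min, then quenched with ice-cold acetonitrile and centrifuged. Supernatant was analysed by HPLC against an internal standard. Stability = peak area at 60 min / peak area at 0 min × 100%; at least three repeats.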

[6] = Permeability of the compound in Sprague-Dawley rat brain striatum at 1 to 30 mins by CT scan; assay type: ADME, tissue-based; settings: time 1-30 min
In short: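 Male Sprague–Dawley rats under isoflurane anaesthesia were injected iv via tail vein with the [11C] tracer (63.0–87.3 MBq). Dynamic PET ran for 60 min, reconstructed by MLEM, with a CT scan for attenuation correction. Striatal SUV time-activity curves were derived, and images were summed over 1–30 min.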

[7] = Drug uptake in Sprague-Dawley rat brain thalamus mGlr2 rich region by CT scan; assay type: ADME, tissue-based; settings: in vivo
In short: (§1)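 Male Sprague–Dawley rats (285–421 g) under isoflurane received [11C] tracer (63.0–87.3 MBq) iv via tail vein, followed by 60 min dynamic PET with CT for attenuation correction. Blockers were given iv 1 or 20 min before tracer, at 0.5 mg/kg (10% ethanol/5% Tween-80/saline) or 0.2 mg/kg (10% DMSO/5% Tween-20/PBS). Regional accumulation was taken over 2–30 min and compared with baseline scans.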

[8] = Drug uptake in Sprague-Dawley rat brain hippocampus mGlr2 rich region by CT scan; assay type: ADME, tissue-based; settings: in vivo; in short: as §1
[9] = Drug metabolism in Cynomolgus monkey plasma assessed as retention time of metabolite by measuring pretreated with 4-(4-fluorophenyl)-5-((1-methyl-1H-pyrazol-3-yl)methoxy)picolinamide at 1 mg/kg, iv for 20 min before administration of tracer injection by CT scan; assay type: ADME, organism-based, Macaca fascicularis; settings: in vivo
In short: (§2)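 Cynomolgus monkey (female, 5.0 kg) given tracer as a 3 min iv infusion, with blocker 1.0 mg/kg iv 20 min before. Plasma samples from 5–120 min were analysed by automated column-switching radioHPLC (capture column, then C18 with acetonitrile:0.1 M ammonium formate 45:55, 0.1% TFA). Eluate was collected in 1 min fractions and gamma-counted to give percent parent.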

[10] = Drug uptake in Sprague-Dawley rat brain thalamus mGlr2 rich region assessed as decrease in drug accumulation pretreated with 4-(8-bromo-2-oxo-2,3-dihydro-1H-benzo[b][1,4]diazepin-4-yl)picolinonitrile at 0.2 mg/kg, iv for 20 min before administration of tracer injection by CT scan; assay type: ADME, organism-based; settings: in vivo, pooled result: one value given for 4 cell lines, strains, targets or settings; in short: as §1
[11] = Drug uptake in Sprague-Dawley rat brain cerebellum mGlr2 rich region assessed as decrease in drug accumulation pretreated with 4-(8-bromo-2-oxo-2,3-dihydro-1H-benzo[b][1,4]diazepin-4-yl)picolinonitrile at 0.2 mg/kg, iv for 1 min before administration of tracer injection by CT scan; assay type: ADME, organism-based; settings: in vivo; in short: as §1
[12] = Drug uptake in Sprague-Dawley rat brain cortex mGlr2 rich region by CT scan; assay type: ADME, tissue-based; settings: in vivo; in short: as §1
[13] = Drug uptake in Sprague-Dawley rat brain cortex mGlr2 rich region assessed as decrease in drug accumulation pretreated with 4-(4-fluorophenyl)-5-((1-methyl-1H-pyrazol-3-yl)methoxy)picolinamide at 0.5 mg/kg, iv for 1 min before administration of tracer injection by CT scan; assay type: ADME, organism-based; settings: in vivo; in short: as §1
[14] = Drug uptake in Sprague-Dawley rat brain thalamus mGlr2 rich region assessed as decrease in drug accumulation pretreated with 4-(4-fluorophenyl)-5-((1-methyl-1H-pyrazol-3-yl)methoxy)picolinamide at 0.5 mg/kg, iv for 1 min before administration of tracer injection by CT scan; assay type: ADME, organism-based; settings: in vivo; in short: as §1
[15] = Drug uptake in Sprague-Dawley rat brain hypothalamus mGlr2 rich region by CT scan; assay type: ADME, tissue-based; settings: in vivo; in short: as §1
[16] = Drug uptake in Sprague-Dawley rat brain striatum mGlr2 rich region assessed as decrease in drug accumulation pretreated with 4-(4-fluorophenyl)-5-((1-methyl-1H-pyrazol-3-yl)methoxy)picolinamide at 0.5 mg/kg, iv for 1 min before administration of tracer injection by CT scan; assay type: ADME, organism-based; settings: in vivo, pooled result: one value given for 4 cell lines, strains, targets or settings; in short: as §1
[17] = Drug uptake in Sprague-Dawley rat brain thalamus mGlr2 rich region assessed as decrease in drug accumulation pretreated with 4-(8-bromo-2-oxo-2,3-dihydro-1H-benzo[b][1,4]diazepin-4-yl)picolinonitrile at 0.2 mg/kg, iv for 1 min before administration of tracer injection by CT scan; assay type: ADME, organism-based; settings: in vivo; in short: as §1
[18] = Permeability of the compound across blood brain barrier in Sprague-Dawley rat after 4 mins by CT scan; assay type: ADME, tissue-based
In short: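 Male Sprague–Dawley rats (285–421 g) under isoflurane (1.0–1.5%) in oxygen. [11C]tracer (63.0–87.3 MBq) given iv via tail-vein catheter. Dynamic PET ran 60 min from injection, followed by CT for anatomy and attenuation correction. Data were reconstructed by MLEM into 24 frames. Regional brain uptake was expressed as SUV time-activity curves.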

[19] = Drug uptake in Sprague-Dawley rat brain hippocampus mGlr2 rich region assessed as decrease in drug accumulation pretreated with 4-(8-bromo-2-oxo-2,3-dihydro-1H-benzo[b][1,4]diazepin-4-yl)picolinonitrile at 0.2 mg/kg, iv for 1 min before administration of tracer injection by CT scan; assay type: ADME, organism-based; settings: in vivo; in short: as §1
[20] = Drug uptake in Sprague-Dawley rat brain striatum mGlr2 rich region assessed as decrease in drug accumulation pretreated with 4-(8-bromo-2-oxo-2,3-dihydro-1H-benzo[b][1,4]diazepin-4-yl)picolinonitrile at 0.2 mg/kg, iv for 20 min before administration of tracer injection by CT scan; assay type: ADME, organism-based; settings: in vivo; in short: as §1
[21] = Drug metabolism in Cynomolgus monkey plasma assessed as parent compound remaining pretreated with 4-(4-fluorophenyl)-5-((1-methyl-1H-pyrazol-3-yl)methoxy)picolinamide at 1 mg/kg, iv for 20 mins before administration of tracer injection measured after 120 mins by CT scan; assay type: ADME, organism-based, Macaca fascicularis; settings: read-out: Stability; in short: as §2
[22] = Drug metabolism in Cynomolgus monkey plasma assessed as parent compound remaining pretreated with 4-(4-fluorophenyl)-5-((1-methyl-1H-pyrazol-3-yl)methoxy)picolinamide at 1 mg/kg, iv for 20 mins before administration of tracer injection measured after 30 mins by CT scan; assay type: ADME, organism-based, Macaca fascicularis; settings: read-out: Stability; in short: as §2
[23] = Drug uptake in Sprague-Dawley rat brain […] rich region assessed as decrease in drug accumulation pretreated with 4-(8-bromo-2-oxo-2,3-dihydro-1H-benzo[b][1,4]diazepin-4-yl)picolinonitrile at 0.2 mg/kg, iv for 1 min before administration of tracer injection by CT scan; assay type: ADME, organism-based; settings: in vivo; in short: as §1
[24] = Drug uptake in Sprague-Dawley rat brain cerebellum mGlr2 rich region by CT scan; assay type: ADME, tissue-based; settings: in vivo; in short: as §1
[25] = Drug uptake in Sprague-Dawley rat brain cerebellum mGlr2 rich region assessed as decrease in drug accumulation pretreated with 4-(8-bromo-2-oxo-2,3-dihydro-1H-benzo[b][1,4]diazepin-4-yl)picolinonitrile at 0.2 mg/kg, iv for 20 min before administration of tracer injection by CT scan; assay type: ADME, organism-based; settings: in vivo; in short: as §1
[26] = Drug uptake in Sprague-Dawley rat brain striatum mGlr2 rich region assessed as decrease in drug accumulation pretreated with 4-(8-bromo-2-oxo-2,3-dihydro-1H-benzo[b][1,4]diazepin-4-yl)picolinonitrile at 0.2 mg/kg, iv for 1 min before administration of tracer injection by CT scan; assay type: ADME, organism-based; settings: in vivo; in short: as §1
[27] = Drug uptake in Sprague-Dawley rat brain hypothalamus mGlr2 rich region assessed as decrease in drug accumulation pretreated with 4-(8-bromo-2-oxo-2,3-dihydro-1H-benzo[b][1,4]diazepin-4-yl)picolinonitrile at 0.2 mg/kg, iv for 1 min before administration of tracer injection by CT scan; assay type: ADME, organism-based; settings: in vivo; in short: as §1
[28] = Drug uptake in Sprague-Dawley rat brain striatum mGlr2 rich region by CT scan; assay type: ADME, tissue-based; settings: in vivo; in short: as §1

SMILES: CC1(C)CCc2c(-c3ccc(O[11CH3])cc3F)cc(C(N)=O)nc2O1
- Drug uptake [7]: Active
- Drug uptake [8]: Active
- Retention_time [9]: 2 min
- Drug uptake [10]: 12.7%
- Drug uptake [11]: 39.6%
- Drug uptake [12]: Active
- Drug uptake [13]: 38.5%
- Drug uptake [14]: 17.1%
- Drug uptake [15]: Active
- Drug uptake [16]: 22.4%
- Drug uptake [17]: 41.7%
- SUV [18]: 7.5
- Drug uptake [19]: 41.7%
- Drug uptake [20]: 11.1%
- remaining at 20 min [21]: 24.8%
- remaining at 20 min [22]: 53%
- Drug uptake [23]: 39.6%
- Drug uptake [24]: Active
- Drug uptake [25]: 15.2%
- Drug uptake [26]: 41.7%
- Drug uptake [27]: 42.6%
- Drug uptake [28]: Active

SMILES: Cn1ccc(COc2cnc(C(N)=O)cc2-c2ccc(O[11CH3])cc2F)n1
- SUVmax [6]: 1.2

SMILES: COc1ccc(-c2cc(C(N)=O)nc3c2CCC(C)(C)O3)c(F)c1
- logD [2]: 2.94
- remaining at 1 h [4]: 47.8%
- remaining at 1 h [5]: 94.5%

More lines, now with the values ahead:

- Ki [1]: 59 nM
- logD [2]: 2.81
- Activity [3]: Active
- remaining at 1 h [4]: 94.5%
- remaining at 1 h [5]: 95.3%
SMILES: CC1(C)CCc2c(-c3ccc(F)cc3F)cc(C(N)=O)nc2O1

- SUVmax [6]: 1.7
SMILES: [11CH3]Oc1cc(CN2CCc3c(-c4ccc(F)cc4F)cc(C(N)=O)nc3C2)ccn1
